Among the data in ChEMBL document CHEMBL2216748 (J Med Chem, 2012) are Activity and Stability values, retold here.

Active and inactive are the calls of the source. The calls are words filed in the database; no cut-off is given here.

Series [1] has as its target Vacuolar protein sorting-associated protein 35 (Homo sapiens) (UniProt Q96QK1). Briefly: Displacement of 2-((R)-1-cyclohexyl-2-oxo-2-((S)-2-(4-(N-((S)-6,9,25-trioxo-29-((3aS,4S,6aR)-2-oxohexahydro-1H-thieno[3,4-d]imidazol-4-yl)-8-(4-(3-(trifluoromethyl)-3H-diazirin-3-yl)benzamido)-14,17,20-trioxa-5,10,24-triazanonacosyl)carbamimidoyl)benzylcarbamoyl)azetidin-1-yl)ethylamino)acetic acid from VPS35 in human HepG2 cell lysate after 1 hr by capture compound based LC/MS analysis. In kind it is cell-free. The method, boiled down: (§1)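 Capture compound MS: 400 μg HepG2 or K562 lysate in capture buffer, precleared with streptavidin beads 30 min at 4 °C. Competition controls preincubated 30 min at 4 °C with free drug (10 μL of 1 mM). Capture compound (10 μL of 50 μM) equilibrated 1 h at 4 °C, UV-irradiated 10 min, streptavidin bead pulldown, on-bead trypsin digestion, nanoLC-MS/MS. Spectral counts compared capture vs competition (t test). HepG2 in quadruplicate, K562 in duplicate.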

The target in series [2] is T1, Leucine-rich repeat-containing protein 59 (Homo sapiens) (UniProt Q96AG4).
T1 sequence (whole entry): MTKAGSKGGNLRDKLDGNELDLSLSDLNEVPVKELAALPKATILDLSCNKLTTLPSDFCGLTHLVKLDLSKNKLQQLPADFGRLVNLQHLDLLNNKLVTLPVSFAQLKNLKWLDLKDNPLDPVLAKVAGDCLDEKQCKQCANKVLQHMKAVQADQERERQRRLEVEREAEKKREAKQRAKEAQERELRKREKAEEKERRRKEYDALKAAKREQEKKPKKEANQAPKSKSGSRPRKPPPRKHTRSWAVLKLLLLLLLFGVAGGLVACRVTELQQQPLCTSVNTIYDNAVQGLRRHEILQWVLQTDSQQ
The experiment in a line: Displacement of 2-((R)-1-cyclohexyl-2-oxo-2-((S)-2-(4-(N-((S)-6,9,25-trioxo-29-((3aS,4S,6aR)-2-oxohexahydro-1H-thieno[3,4-d]imidazol-4-yl)-8-(4-(3-(trifluoromethyl)-3H-diazirin-3-yl)benzamido)-14,17,20-trioxa-5,10,24-triazanonacosyl)carbamimidoyl)benzylcarbamoyl)azetidin-1-yl)ethylamino)acetic acid from LRC59 in human HepG2 cell lysate after 1 hr by capture compound based LC/MS analysis. In kind it is cell-free. In a few lines: as §1

Series [3] concerns the target Prothrombin (Homo sapiens) (UniProt P00734). Briefly: Binding affinity to human recombinant thrombin after 1 hr by Western blot analysis. In a few lines: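 Purified human recombinant thrombin (2 μg) incubated with capture compound for 1 h at 4 °C, with or without preincubation with free drug as competitor. Sample UV-irradiated 10 min, captured on streptavidin beads, then analysed by silver-stained SDS-PAGE and by streptavidin-HRP blot to detect covalent biotinylation.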

The nature of series [4]: Thermal stability of the compound. In kind it is physicochemical. In a few lines:
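Capture compound incubated 30 min native at 4 °C or denatured at 80 °C as thermal stress. Biological stress was 30 min in HepG2 lysate at 4 and 37 °C. UV irradiation for 10 and 30 min was checked for a single defined photoproduct.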

The target in series [5] is T2, Ribosyldihydronicotinamide dehydrogenase [quinone] (Homo sapiens) (UniProt P16083).
T2 sequence (whole entry): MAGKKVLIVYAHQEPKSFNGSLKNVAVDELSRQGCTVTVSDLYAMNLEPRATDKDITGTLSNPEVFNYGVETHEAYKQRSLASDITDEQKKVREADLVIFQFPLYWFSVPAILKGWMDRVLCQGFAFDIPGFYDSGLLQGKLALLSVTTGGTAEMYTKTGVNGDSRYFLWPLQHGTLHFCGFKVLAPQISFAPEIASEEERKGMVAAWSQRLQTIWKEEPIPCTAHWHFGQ
Briefly: Displacement of (S)-N4-(2-(4-(4-(4-methyl-3-(4-(pyridin-3-yl)pyrimidin-2-ylamino)phenylcarbamoyl)benzyl)piperazin-1-yl)ethyl)-N1-(15-oxo-19-((3aS,4S,6aR)-2-oxohexahydro-1H-thieno[3,4-d]imidazol-4-yl)-4,7,10-trioxa-14-azanonadecyl)-2-(4-(3-(trifluoromethyl)-3H-diazirin-3-yl)benzamido)succinamide from NQO2 in human K562 cell lysate at 100 uM after 1 hr by Western blot analysis. In kind it is cell-free. In a few lines: (§2)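 Lysate (400 μg, precleared with streptavidin beads 30 min at 4 °C) in capture buffer was preincubated with competitor (final 100 μM) for 30 min at 4 °C. […] Streptavidin beads were added for 1 h at 4 °C, followed by anti-NQO2 (1:500) Western blot.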

Series [6] addresses T2, Ribosyldihydronicotinamide dehydrogenase [quinone] (Homo sapiens). The experiment in a line: Displacement of (S)-N4-(4-(3-(2-((4-carbamimidoylphenylamino)methyl)-1-methyl-N-(pyridin-2-yl)-1H-benzo[d]imidazole-5-carboxamido)propanamido)butyl)-N1-(15-oxo-19-((3aS,4S,6aR)-2-oxohexahydro-1H-thieno[3,4-d]imidazol-4-yl)-4,7,10-trioxa-14-azanonadecyl)-2-(4-(3-(trifluoromethyl)-3H-diazirin-3-yl)benzamido)succinamide from human recombinant NQO2 after 1 hr by silver staining-based SDS PAGE analysis. The method, boiled down: (§3)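 Human recombinant NQO2 (1 μg) was preincubated 30 min at 4 °C with competitor, then capture compound was added at 5 μM final (competitors 100 μM final) and equilibrated 1 h at 4 °C. Samples were UV-irradiated 10 min, pulled down on streptavidin beads and resolved by silver-stained SDS-PAGE.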

Series [7] has the same target. The experiment in a line: Displacement of (S)-N4-(2-(4-(4-(4-methyl-3-(4-(pyridin-3-yl)pyrimidin-2-ylamino)phenylcarbamoyl)benzyl)piperazin-1-yl)ethyl)-N1-(15-oxo-19-((3aS,4S,6aR)-2-oxohexahydro-1H-thieno[3,4-d]imidazol-4-yl)-4,7,10-trioxa-14-azanonadecyl)-2-(4-(3-(trifluoromethyl)-3H-diazirin-3-yl)benzamido)succinamide from NQO2 in human HepG2 cell lysate at 100 uM after 1 hr by Western blot analysis. In kind it is cell-free. The method, boiled down: as §2
For orientation: A western blot detects proteins with antibodies after separation by electrophoresis.

Series [8] has the same target. Briefly: Displacement of (S)-N4-(2-(4-(4-(4-methyl-3-(4-(pyridin-3-yl)pyrimidin-2-ylamino)phenylcarbamoyl)benzyl)piperazin-1-yl)ethyl)-N1-(15-oxo-19-((3aS,4S,6aR)-2-oxohexahydro-1H-thieno[3,4-d]imidazol-4-yl)-4,7,10-trioxa-14-azanonadecyl)-2-(4-(3-(trifluoromethyl)-3H-diazirin-3-yl)benzamido)succinamide from human recombinant NQO2 after 1 hr by silver staining-based SDS PAGE analysis. In a few lines: as §3

Series [9] has the same target. The experiment in a line: Displacement of (S)-N4-(2-(4-(4-(4-methyl-3-(4-(pyridin-3-yl)pyrimidin-2-ylamino)phenylcarbamoyl)benzyl)piperazin-1-yl)ethyl)-N1-(15-oxo-19-((3aS,4S,6aR)-2-oxohexahydro-1H-thieno[3,4-d]imidazol-4-yl)-4,7,10-trioxa-14-azanonadecyl)-2-(4-(3-(trifluoromethyl)-3H-diazirin-3-yl)benzamido)succinamide from NQO2 in human K562 cell lysate after 1 hr by capture compound based LC/MS analysis. In kind it is cell-free. The method, boiled down: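 K562 lysate (400 μg, precleared) was preincubated with competitor (final 100 μM) for 30 min at 4 °C. Capture compound (final 5 μM) was added for 1 h at 4 °C, then UV-crosslinked 10 min. Proteins were pulled down on streptavidin beads and trypsin-digested on-bead for 16 h at 37 °C, then analysed by nanoLC-Orbitrap MS/MS. Spectral counts in capture versus competition were compared, with duplicate experiments.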

Turning to `N=C(N)c1ccc(CNC(=O)[C@@H]2CCN2C(=O)[C@H](NCC(=O)O)C2CCCCC2)cc1`, the outcome in [1] and in [2] was Active.
In the case of `N=C(N)c1ccc(CNC(=O)[C@@H]2CCN2C(=O)[C@H](NCC(=O)NCCCCNC(=O)C[C@H](NC(=O)c2ccc(C3(C(F)(F)F)N=N3)cc2)C(=O)NCCCOCCOCCOCCCNC(=O)CCCC[C@@H]2SC[C@@H]3NC(=O)N[C@@H]32)C2CCCCC2)cc1`, the result in series [3] was Active. The Stability entry in series [4] was “Stable”.
On to `Cc1ccc(NC(=O)c2ccc(CN3CCN(C)CC3)cc2)cc1Nc1nccc(-c2cccnc2)n1`, for which the result in [5], in series [6], in series [7], in series [8] and in [9] was Active.
